Data reported in ChEMBL document CHEMBL1149419, “Peptide-mediated cell transport of water soluble porphyrin conjugates” (J Med Chem, 2006).
*1 amine or outer side, *2 acyl side, *3 side chain or, on linkers, in order; H or OH if unused. Where a SMILES comes first, the peptide text is derived from it. [ ]: non-standard residue; d: D form. The star is where a group is joined. X1 = O=C(COCC(=O)*)Nc1ccc(-c2c3nc(c(-c4ccccc4)c4ccc([nH]4)c(-c4ccccc4)c4nc(c(-c5ccccc5)c5ccc2[nH]5)C=C4)C=C3)cc1; NH(CH2CH2O)6CH2CO = O=C(COCCOCCOCCOCCOCCOCCN[*:1])[*:2]

Key:
[1] = tested on: HEp-2; test: Cellular uptake in human HEp2 cells at 10 uM; assay type: ADME, cell-based; conditions: hep-2, 10 µM
Outline: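 HEp2 cells seeded at 10 000 per well and grown overnight, then exposed to 10 µM conjugate (diluted into medium from 10 mM water stocks) for 0, 1, 2, 4, 8 and 24 h. After PBS wash, cells lysed in 0.25% Triton X-100/PBS. Conjugate quantified by fluorescence at 410/650 nm (ex/em), and cell number by CyQuant.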

[2] = tested on: HEp-2; test: Dark cytotoxicity against human HEp2 cells at 100 uM; assay type: functional, cell-based
Outline: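 HEp2 cells seeded at 10 000 per well and allowed 36-48 h to attach. They were given increasing conjugate concentrations up to 100 µM and incubated overnight without light. Viability was read with Cell Titer Blue fluorescence at 520/584 nm and normalized to untreated cells (100%) and 0.2% saponin-treated cells (0%).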

[3] = tested on: HEp-2; test: Phototoxicity against human HEp2 cells at 10 uM; assay type: cell-based
Outline: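 HEp2 cells seeded and attached 36-48 h, then loaded overnight with conjugate at 0, 0.625, 1.25, 2.5, 5 and 10 µM. Medium was swapped for medium with 50 mM HEPES pH 7.4. Cells were irradiated on ice for 10 min with a 100 W halogen lamp through a 610 nm long-pass filter and a water IR filter, about 0.5 J/cm2. After overnight incubation, viability was read by Cell Titer Blue.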

[4] = Homo sapiens, HEp-2, read-out: IC50

Compound	Activity [1]	IC50 ([2]; hep-2)	IC50 ([3]; hep-2)	IC50 [2, 4] [µM]	IC50 ([3]; Homo sapiens, HEp-2, light or radiation study, read-out: IC50) [nM]
CC(C)[C@H](NC(=O)[C@H](CCCCN)NC(=O)[C@H](CCCN=C(N)N)NC(=O)[C@H](CCCCN)NC(=O)[C@H](CCCCN)NC(=O)[C@H](CCCCN)NC(=O)[C@@H]1CCCN1C(=O)CNC(=O)COCC(=O)NCCOCCOCCOCCOCCOCCOCCOCCNC(=O)COc1ccc(-c2c3nc(c(-c4ccc(OCC(=O)O)cc4)c4ccc([nH]4)c(-c4ccc(OCC(=O)O)cc4)c4nc(c(-c5ccc(OCC(=O)O)cc5)c5ccc2[nH]5)C=C4)C=C3)cc1)C(N)=O	Active	Not Active	Not Active	–	–
NCCCC[C@H](NC(=O)[C@H](CCCN=C(N)N)NC(=O)CNC(=O)COCCOCCOCCOCCOCCOCCNC(=O)COCC(=O)Nc1ccc(-c2c3nc(c(-c4ccccc4)c4ccc([nH]4)c(-c4ccccc4)c4nc(c(-c5ccccc5)c5ccc2[nH]5)C=C4)C=C3)cc1)C(=O)N[C@@H](CCCCN)C(=O)N[C@@H](CCCN=C(N)N)C(=O)N[C@@H](CCCN=C(N)N)C(=O)N[C@@H](CCC(N)=O)C(=O)N[C@@H](CCCN=C(N)N)C(=O)N[C@@H](CCCN=C(N)N)C(=O)N[C@@H](CCCN=C(N)N)C(=O)N1CCC[C@H]1C(=O)N1CCC[C@H]1C(=O)N[C@@H](CCC(N)=O)C(N)=O	Active	–	Active	30	–
N=C(N)NCCC[C@H](NC(=O)CNC(=O)COCCOCCOCCOCCOCCOCCNC(=O)COCC(=O)Nc1ccc(-c2c3nc(c(-c4ccccc4)c4ccc([nH]4)c(-c4ccccc4)c4nc(c(-c5ccccc5)c5ccc2[nH]5)C=C4)C=C3)cc1)C(=O)N[C@@H](CCCN=C(N)N)C(=O)N[C@@H](CCCN=C(N)N)C(=O)N[C@@H](CCCN=C(N)N)C(=O)N[C@@H](CCCN=C(N)N)C(=O)N[C@@H](CCCNC(=N)N)C(=O)N[C@@H](CCCNC(=N)N)C(=O)N[C@@H](CCCN=C(N)N)C(=O)O	Active	–	Active	75	–
NCCCC[C@H](NC(=O)[C@H](CCCN=C(N)N)NC(=O)CNC(=O)COCC(=O)NCCOCCOCCOCCOCCOCCOCCOCCNC(=O)COc1ccc(-c2c3nc(c(-c4ccc(OCC(=O)O)cc4)c4ccc([nH]4)c(-c4ccc(OCC(=O)O)cc4)c4nc(c(-c5ccc(OCC(=O)O)cc5)c5ccc2[nH]5)C=C4)C=C3)cc1)C(=O)N[C@@H](CCCCN)C(=O)N[C@@H](CCCN=C(N)N)C(=O)N[C@@H](CCCN=C(N)N)C(=O)N[C@@H](CCC(N)=O)C(=O)N[C@@H](CCCN=C(N)N)C(=O)N[C@@H](CCCN=C(N)N)C(=O)N[C@@H](CCCN=C(N)N)C(=O)N1CCC[C@H]1C(=O)N1CCC[C@H]1C(=O)N[C@@H](CCC(N)=O)C(N)=O	Active	Not Active	Not Active	–	–
CC(C)[C@H](NC(=O)[C@H](CCCCN)NC(=O)[C@H](CCCN=C(N)N)NC(=O)[C@H](CCCCN)NC(=O)[C@H](CCCCN)NC(=O)[C@H](CCCCN)NC(=O)[C@@H]1CCCN1C(=O)CNC(=O)COCCOCCOCCOCCOCCOCCNC(=O)COCC(=O)Nc1ccc(-c2c3nc(c(-c4ccccc4)c4ccc([nH]4)c(-c4ccccc4)c4nc(c(-c5ccccc5)c5ccc2[nH]5)C=C4)C=C3)cc1)C(N)=O (X1-[NH(CH2CH2O)6CH2CO]GPKKKRKV-NH2)	Active	–	–	90	1500
